Screening results as filed in PubChem.
LYP act: LYP (human) phosphatase activation | Q9Y2R2 | recombinant LYP, DiFMUP fluorescence; 0 = plate median, 100 = signal doubled | activation, % at 2 µM | hit rate 0.11% among 96,000;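 active = activation at 2 µM above a set limit, the mean plus 5 SD, cut at about 37% in these data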
PLAP activator: activates human placental alkaline phosphatase; hit rate 1.2% among 96,000; AID 696; purified PLAP enzyme, luminescent substrate read-out; stronger effect = higher value; activation fold at 20 µM; in the data active = activation fold above about 2
Target sequence (P05187 whole entry, looked up): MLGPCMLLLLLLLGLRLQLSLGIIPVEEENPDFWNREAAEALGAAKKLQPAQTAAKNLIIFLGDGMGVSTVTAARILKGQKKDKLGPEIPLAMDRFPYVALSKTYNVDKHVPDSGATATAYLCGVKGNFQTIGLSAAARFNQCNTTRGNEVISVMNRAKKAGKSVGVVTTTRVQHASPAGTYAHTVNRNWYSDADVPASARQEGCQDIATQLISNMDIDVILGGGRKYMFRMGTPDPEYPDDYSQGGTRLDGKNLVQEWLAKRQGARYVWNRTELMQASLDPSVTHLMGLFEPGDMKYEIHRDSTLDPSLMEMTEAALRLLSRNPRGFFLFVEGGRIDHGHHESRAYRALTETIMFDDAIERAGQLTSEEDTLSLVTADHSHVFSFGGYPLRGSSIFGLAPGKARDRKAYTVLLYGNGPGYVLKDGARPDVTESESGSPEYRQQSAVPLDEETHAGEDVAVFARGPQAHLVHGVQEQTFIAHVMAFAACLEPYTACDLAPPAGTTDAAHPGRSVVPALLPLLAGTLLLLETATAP
Rev-RRE block: disrupts HIV-1 Rev binding to RRE RNA; Rev peptide-RRE RNA binding, FRET; inhibition, % at 8 µM; hit rate 0.79% among 97,000; P05866; AID 704;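 active = inhibition above the screen-wide mean plus 3 SD, cut at about 35% in these data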;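 note: 0% = median DMSO wells and 100% = median Neomycin B control wells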
Target sequence (P05866 whole entry, looked up): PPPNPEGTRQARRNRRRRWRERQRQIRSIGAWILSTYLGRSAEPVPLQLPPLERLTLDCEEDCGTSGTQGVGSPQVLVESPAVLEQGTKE
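System: Cy5-labelled duplex RRE RNA binding fluorescein-labelled HIV Rev peptide; Signal: fluorescein-to-Cy5 FRET, 480 nm excitation; Also added: labelled Rev peptide; Compound: one concentration, 8 µM nominal; Buffer or medium: HEPES pH 7.5 salt buffer with EDTA; Read-out: % inhibition of FRET ratio versus controls; Schedule: 5 min preincubation and 15 min binding, 25 °C.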
PTPN22 inh 2: blocks human PTPN22 phosphatase activity | recombinant LYP catalytic domain, DiFMUP fluorescence | inhibition, % at 2 µM | hit rate 0.21% among 96,000 | AID 640;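 active = inhibition at 2 µM at or above a set limit, the screen mean plus 3 SD, cut at about 24% in these data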;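 note: 0% = DMSO with enzyme and 100% = enzyme fully blocked by orthovanadate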
Plk1 PBD FP: Plk1 (human) PBD binding inhibition; Plk1 PBD phosphopeptide binding, fluorescence polarization; inhibition, %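 (tested at about 20 µM)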; hit rate 0.13% among 97,000; AID 693; in the data active = inhibition above about 34%, passing the limit was not always enough
PLK1 kinase inh: blocks human PLK1 kinase activity | P53350 | recombinant PLK1 kinase, TR-FRET peptide phosphorylation | inhibition, % at 10 µM | hit rate 0.53% among 97,000 | AID 619;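 active = inhibition of 50% or more in the single-concentration screen; inactive = inhibition below 50%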;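 note: 0% = DMSO max control and 100% = H-89 dihydrochloride min control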
An asterisk follows results filed as active; . = no result given; [ ] = remark or other dose. A selection: hits, their analogues and other compounds. The true share with any hit is near 2.7%.

SMILES	LYP act	PLAP activator	Rev-RRE block	PTPN22 inh 2	Plk1 PBD FP	PLK1 kinase inh
CNc1nnc(-c2cc3ccccc3oc2=O)s1	9.9	0.3	52.3*	-9.2	3.0	0.2
CC(=O)c1ccc(CCCC(=O)O)cc1	-4.3	0.9	7.7	3.3	7.3	1.0
CC1=CC(C)(C)N(C(=O)c2ccccc2)c2ccc(C)cc21	8.4	1	14.4	-11.4	0.8	-11.0
CCOC(=O)c1c(C)n(C)c2ccc(OC)c(NC(=O)CN3CCN(C4CCCCC4)CC3)c12	-2.1	2*	-6.0	4.4	-14.6	2.2
CCNC(=S)NNC(=O)c1ccc(OC(F)F)cc1	14.1	2.3*	3.7	-19.0	6.1	-14.4
COc1ccc(C2C(C(C)=O)=C(C)N=c3s/c(=C\c4cc(C)n(C)c4C)c(=O)n32)c(OC)c1 (stereo not given)	-6.0	1.1	127.8*[fluorescence artefact?]	3.6	-199.3	-7.5
CCOC(=O)C1CCN(C(=O)c2sc3nc(C)nc(N4CCC(C)CC4)c3c2C)CC1	-2.6	.	0.7	0.1	-37.3	-2.4
COc1ccc(NCc2cc3cc(OC)ccc3[nH]c2=O)cc1	-1.4	0.7	15.3	-1.7	11.2	-9.8
O=C(O)C1CCCN(S(=O)(=O)c2ccc(Cl)s2)C1 (stereo not given)	3.9	1	7.2	-5.7	21.9	-13.5
CC(C)N(CCNC(=O)c1cn(C)c2ccc(S(=O)(=O)N(C)C)cc2c1=O)Cc1ccccc1	.	1.5	12.6	.	-1.6	59.2*
CCCCN(Cc1ccccc1)c1ncnc2nc[nH]c12	.	2.1*	.	.	.	.
N#C/C(=C\c1ccc(N2CCOCC2)o1)c1nc2ccccc2[nH]1	-0.6	0.9	135.8*[fluorescence artefact?]	2.3	-223.1	-65.7
c1ccc(CN2CCN(c3nc(NCc4ccco4)c4ccccc4n3)CC2)cc1	-4.9	2*	16.9	7.5	6.8	-10.0
O=C(CNc1ccccc1)N/N=C/c1cc([N+](=O)[O-])ccc1N1CCCC1	-3.2	0.9	-0.8	8.2	-14.2	-1.6
Cc1ccc2nc3sc(C(=O)NCc4ccco4)c(N)c3cc2c1	-5.5	.	37.4*	5.9	-13.3	-7.9
Cc1ccc(S(=O)(=O)c2nc(N3CCOCC3)sc2Cl)cc1	3.6	1	6.1	-3.5	20.1	-9.5
OCCN1CCN(c2nc(NCc3ccco3)c3ccccc3n2)CC1	-4.0	.	6.7	5.6	-7.5	-11.4
CC1(C)CC(=O)C2=C(C1)OC1=C(C(=O)CC(C)(C)C1)C2c1ccc(O)cc1O	-6.0	1.3	94.2*[fluorescence artefact?]	5.5	-1.4	-16.7
CCn1c(SCC(=O)NCc2ccco2)nnc1-c1c[nH]c2ccccc12	-4.2	0.8	4.8	3.3	-12.6	-8.6
COc1cccc2c1C(=O)c1ccc3ccccc3c1C2=O	-0.6	1	4.5	0.6	-2.5	-10.1
CN1CC(=O)N/C1=N\C(=O)Nc1ccc2c(c1)N(C)C(=O)CS2	3.8	2.8*	5.2	-2.1	-1.8	-0.9
COc1ccc2nc(SCC(=O)Nc3ccccc3C)[nH]c2c1	-0.6	1.4	3.7	3.9	-0.3	-1.7
COc1cccc(-n2c(SC)nnc2-c2c[nH]c3ccccc23)c1	-3.2	0.9	9.7	0.1	1.9	-10.5
CC(=O)NC12CC3CC(C1)CC(C(=O)Nc1nccs1)(C3)C2	-7.1	1.2	4.3	6.9	2.6	-6.6
c1ccc(CNc2ncnc3nc[nH]c23)cc1	-5.0	2*	-1.5	4.9	16.7	27.0
SMILES	LYP act	PLAP activator	Rev-RRE block	PTPN22 inh 2	Plk1 PBD FP	PLK1 kinase inh
COc1ccc(C2C(=O)N(C3CCCCC3)CC(=O)N2C2CCCCC2)cc1 (stereo not given)	-24.3	1.6	8.9	24.6*	5.9	-8.6
CCC(C(=O)NCc1ccco1)N(Cc1cccs1)C(=O)CNS(=O)(=O)c1ccccc1 (stereo not given)	-1.9	1.2	10.4	-0.8	-0.8	-37.8
CCC1(CC)Cc2ccccc2C(Nc2c(C)n(C)n(-c3ccccc3)c2=O)=N1	-1.3	2*	3.3	2.3	10.5	-7.4
CCc1ccc(/C=C/C(=O)c2cc(Br)ccc(=O)c2O)cc1	-1.5	1.5	29.2	-1.4	2.2	-11.2
COc1ccc(CN2CCN(C(=O)c3ccco3)CC2)cc1	-36.4	0.9	2.3	36.8*	-13.8	-5.6
Cc1cc(C)c(NC(=O)CN2C(=O)NC3(CCCCC3)C2=O)c(Cl)c1	0.3	1	8.1	-3.8	-4.1	-11.6
CCC(C)n1c(NC(=O)c2ccccc2)c(C#N)c2nc3ccccc3nc21 (stereo not given)	2.9	1.2	75.7*	2.4	-8.1	-12.2
CCn1cc(C(=O)N2CCCC2)c(=O)c2cc(S(=O)(=O)N(C)C)ccc21	4.0	0.9	9.8	-6.3	-3.5	-5.1
CCCCCCCCCCSc1n[nH]c(NC(C)=O)n1	-2.8	2.9*	18.4	2.1	8.7	0.4
CCOCC(=O)Nc1nnc(COCC)s1	3.1	0.8	10.6	-3.5	-44.6	-6.7
Cc1ccc(SC(C)C(=O)Nc2ncn[nH]2)cc1 (stereo not given)	3.8	2.1*	5.5	-4.3	32.4	-8.1
CCOc1ccccc1CNC(=O)CCNC(=O)Cn1ccc2ccccc2c1=O	-1.4	1.1	6.2	2.3	-5.1	-5.3
COc1cc(C)c(CNc2ccc(OC)c(OC)c2)cc1C	7.3	1.5	39.5*	-8.0	12.6	-9.3
CCCc1nn(C)c2c1C(c1cccnc1)C(C#N)=C(N)O2 (stereo not given)	-2.3	1.2	11.3	5.0	2.3	18.0
Cc1nc(C)c(-c2csc(NCc3ccco3)n2)s1	-0.8	1.3	1.8	1.4	-11.2	-12.6
COc1cc(/C=C2/SC(=S)N(CC(=O)Nc3nc4ccccc4s3)C2=O)cc(OC)c1OC	2.3	1.5	16.5	3.2	-23.2	-2.3
CCOc1ccc(NC(=O)CN(C)CC(=O)Nc2ccccc2C#N)cc1OCC	-0.7	1.8	4.4	-0.8	-1.6	-0.6
Cc1cccc(N(CC(=O)N2CCOCC2)S(C)(=O)=O)c1C	8.0	1.1	3.9	-9.4	21.8	-15.8
N=C1C(c2nc3ccccc3[nH]2)=C(O)CN1c1ccc(CC(=O)O)cc1	-14.6	2.6*	25.5	16.6	-7.1	10.1
Cc1ccc(C2C(C#N)=C(N)SC(N)=C2C#N)o1	3.2	1.1	91.7*[fluorescence artefact?]	-3.3	-14.2	-15.8
COc1ccc(Cc2nc(-c3ccc(Cl)cc3)no2)cc1	1.7	2*	20.6	-3.6	-0.3	-8.3
CCCc1nc2ccccc2c(=O)n1/N=C/c1c(C)[nH]n(-c2ccc(C)cc2)c1=O	9.8	2.1*	8.0	-10.1	4.0	-1.6
